Source: ChEMBL document CHEMBL1157441, “Fungicidal activity of truncated analogues of dihydrosphingosine” (2008)
In brackets after ≈: the same amount, converted by molar mass. Activity calls are given as the source filed them.

What follows are compounds tested on Nakaseomyces glabratus (assay: Fungicidal activity against Candida glabrata BG2).
Format: functional
Method in brief: (§1)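 Overnight cultures diluted 1/400 in PBS, exposed to compound or DMSO without ascorbic acid for 0 h and 5 h at 37°C. Survivors counted as CFU on YPD agar after 2 days at 30°C. MFC taken as lowest concentration giving under 1% survival relative to DMSO control.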

Which MFC does the source give for `CCCCCCCCC[C@@H](O)[C@@H](N)CO` here?
Its MFC is 10 µg/mL (≈ 46 µM).

Which MFC does the source give for `CCCCCCCCCCCCCC[C@@H](O)[C@@H](N)CO` here?
Its MFC is 0.5 µg/mL (≈ 1.74 µM).

With `CCCCCCCCCCCCCC[C@@H](O)[C@@H](O)[C@@H](N)CO` [PHYTOSPHINGOSINE] as the compound, how does the MFC read?
The MFC was 1 µg/mL (≈ 3.15 µM).

`CCCCCCCCCCCCCCC[C@@H](O)[C@@H](N)CO` [DIHYDROSPINGOSINE] was tested. Which MFC did it give?
Its MFC is 1 µg/mL (≈ 3.32 µM).

How did the MFC turn out when `CC[C@@H](O)[C@@H](N)CO` was run?
Its MFC is greater than 100 µg/mL.

With `CCCCCCCCCCCC[C@@H](O)[C@@H](N)CO` as the compound, how does the MFC read?
Its MFC is 0.5 µg/mL (≈ 1.93 µM).

For `CCCCCC[C@@H](O)[C@@H](N)CO`, which MFC is on record?
Its MFC is greater than 100 µg/mL.

The compounds below were run on Candida albicans (assay: Fungicidal activity against Candida albicans CAI4).
Format: functional
Method in brief: as §1

How did the MFC turn out when `CCCCCCCCC[C@@H](O)[C@@H](N)CO` was run?
The MFC was 10 µg/mL (≈ 46 µM).

For `CCCCCCCCCCCCCC[C@@H](O)[C@@H](N)CO`, which MFC is on record?
Its MFC is 0.5 µg/mL (≈ 1.74 µM).

`CCCCCCCCCCCCCC[C@@H](O)[C@@H](O)[C@@H](N)CO` [PHYTOSPHINGOSINE] was tested. Which MFC did it give?
The MFC was 1 µg/mL (≈ 3.15 µM).

With `CCCCCCCCCCCCCCC[C@@H](O)[C@@H](N)CO` [DIHYDROSPINGOSINE] as the compound, how does the MFC read?
The MFC was 5 µg/mL (≈ 16.6 µM).

With `CC[C@@H](O)[C@@H](N)CO` as the compound, how does the MFC read?
Its MFC is greater than 100 µg/mL.

With `CCCCCCCCCCCC[C@@H](O)[C@@H](N)CO` as the compound, how does the MFC read?
Its MFC is 0.5 µg/mL (≈ 1.93 µM).

How did the MFC turn out when `CCCCCC[C@@H](O)[C@@H](N)CO` was run?
Its MFC is greater than 100 µg/mL.

Each compound was assayed on Candida albicans (assay: Fungicidal activity against Candida albicans CAI4 in presence of 10 mM ascorbic acid).
Format: functional
Method in brief: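 Overnight C. albicans culture diluted 1/400 in PBS, exposed to compound or DMSO with 10 mM ascorbic acid for 0 h and 5 h at 37°C. CFU counted on YPD agar after 2 days at 30°C. MFC defined as minimal concentration leaving under 1% survival versus DMSO control.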

`CCCCCCCCC[C@@H](O)[C@@H](N)CO` was tested. Which MFC did it give?
Its MFC is greater than 25 µg/mL.

Which MFC does the source give for `CCCCCCCCCCCCCC[C@@H](O)[C@@H](N)CO` here?
The MFC was 2 µg/mL.

Which MFC does the source give for `CCCCCCCCCCCCCC[C@@H](O)[C@@H](O)[C@@H](N)CO` [PHYTOSPHINGOSINE] here?
The MFC was 1 µg/mL.

Which MFC does the source give for `CCCCCCCCCCCCCCC[C@@H](O)[C@@H](N)CO` [DIHYDROSPINGOSINE] here?
The MFC was 5 µg/mL.

For `CCCCCCCCCCCC[C@@H](O)[C@@H](N)CO`, which MFC is on record?
The MFC was 10 µg/mL.

What follows are compounds tested on Candida albicans (assay: Induction of endogenous ROS accumulation in Candida albicans CAI4 at 100 ug/ml after 3 hrs by 2',7'-dichlorofluorescein diacetate staining).
Format: functional, organism-based
Method in brief: (§2)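 Log-phase cells suspended in PBS and pre-incubated with compounds for 3 h at 37°C. Cells then washed in PBS and incubated with 2',7'-dichlorofluorescein diacetate for 3 h at 37°C. Cellular fluorescence read by fluorescence spectrometer, ex 485 nm / em 525 nm. Tested over a range of concentrations up to 100 µg/ml.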

With `CC[C@@H](O)[C@@H](N)CO` as the compound, how does the Activity read?
Its Activity is “inactive”.

For `CCCCCC[C@@H](O)[C@@H](N)CO`, which Activity is on record?
The Activity was “inactive”.

These compounds were tested on Candida albicans (assay: Induction of endogenous ROS accumulation in Candida albicans CAI4 after 3 hrs by 2',7'-dichlorofluorescein diacetate staining).
Format: functional, organism-based
Method in brief: as §2

With `CCCCCCCCC[C@@H](O)[C@@H](N)CO` as the compound, how does the Activity read?
Its Activity is “Active”.

`CCCCCCCCCCCCCC[C@@H](O)[C@@H](N)CO` was tested. Which Activity did it give?
The Activity was “Active”.

With `CCCCCCCCCCCCCC[C@@H](O)[C@@H](O)[C@@H](N)CO` [PHYTOSPHINGOSINE] as the compound, how does the Activity read?
The Activity was “Active”.

With `CCCCCCCCCCCCCCC[C@@H](O)[C@@H](N)CO` [DIHYDROSPINGOSINE] as the compound, how does the Activity read?
Its Activity is “Active”.

Which Activity does the source give for `CCCCCCCCCCCC[C@@H](O)[C@@H](N)CO` here?
Its Activity is “Active”.
